Assay results: ChEMBL document CHEMBL4364265, “Oridonin derivatives as potential anticancer drug candidates triggering apoptosis through mitochondrial pathway in the liver cancer cells” (Eur J Med Chem, 2019)
Activity calls are given as the source filed them. The rule behind the calls is not given here.

Key:
[1] = test system: HepG2; assay: Antiproliferative activity against human HepG2 cells incubated for 72 hrs by CCK8 cells; format: functional, cell-based; settings: HepG2, 72 h
Outline: (§1)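 CCK-8 proliferation assay. 10,000 cells per well were preincubated 24 h at 37 °C with 5% CO2, then given compound dissolved in DMSO and incubated 72 h. CCK-8 was added for 4 h and absorbance read at 450 nm. IC50 was taken from dose-response curves as mean ± SEM of at least three independent experiments, with paclitaxel as positive control. HepG2 and L-O2 were grown in DMEM/10% FBS; A549 and RPMI-8226 in RPMI 1640/10% FBS.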

[2] = test system: RPMI-8226; assay: Antiproliferative activity against human RPMI8226 cells incubated for 72 hrs by CCK8 cells; format: functional, cell-based; settings: RPMI-8226, 72 h; outline: as §1
[3] = test system: A549; assay: Antiproliferative activity against human A549 cells incubated for 72 hrs by CCK8 cells; format: functional, cell-based; settings: A549, 72 h; outline: as §1
[4] = test system: PLC-PRF-5; assay: Antitumour activity against human PLC/PRF/5 cells xenografted in nude mouse assessed as reduction in tumour weight at 10 mg/kg, iv administrated once every 3 days for 4 weeks relative to control; format: functional
Outline: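 PLC/PRF/5 xenograft. 2 × 10^7 cells in 0.2 mL saline were injected s.c. into the right forelimb of nude mice. At about 120 mm3, mice were randomized into 3 groups of 6 and dosed i.v. at 10 mg/kg once every three days for 4 weeks. Vehicle was 10% N-methylpyrrolidone/12% Tween-80/78% saline. Volume (a×b²/2) and body weight were recorded daily, and tumors were excised and weighed at the end.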

[5] = test system: L02; assay: Cytotoxicity against human LO2 cells incubated for 72 hrs by CCK8 cells; format: cell-based; settings: L02, 72 h; outline: as §1
[6] = Selectivity index, ratio of IC50 for human LO2 cells to IC50 for human PLC/PRF/5 cells
Outline: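 L-O2 and PLC/PRF/5 cells were grown in DMEM with 10% FBS at 37 °C and 5% CO₂. For CCK-8 proliferation, 10,000 cells per well were pre-incubated 24 h, then exposed to compound in DMSO for 72 h. CCK-8 was added for 4 h and A450 read. IC50 came from dose–response curves; SI is IC50(L-O2)/IC50(PLC/PRF/5).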

[7] = test system: HepG2; assay: Inhibition of colony formation in human HepG2 cells at 0.1 to 1 uM incubated for 10 days by crystal violet staining based microscopic method; format: functional, cell-based
Outline: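 Five hundred cells plated per 30 mm dish and left 12 h. Medium with compound was added (0, 0.1, 0.5, 1 µM) or DMSO as negative control, and cells grew 10 days. Colonies were fixed in methanol 15 min, stained with 0.1% crystal violet 15 min, photographed and counted. Colony size was checked by microscope. Relative colony number is mean ± SD of ≥3 independent experiments.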

[8] = test system: PLC-PRF-5; assay: Inhibition of colony formation in human PLC/PRF/5 cells assessed as decrease in colony size at 0.1 to 1 uM incubated for 10 days by crystal violet staining based microscopic method
[9] = test system: PLC-PRF-5; assay: Antiproliferative activity against human PLC/PRF/5 cells incubated for 72 hrs by CCK8 cells; format: functional, cell-based; settings: PLC-PRF-5, 72 h

C=C1C(=O)[C@]23[C@H](OC(=O)CCc4ccc(OC)c(OC)c4)[C@H]1CC[C@H]2[C@@]12CO[C@]3(O)[C@@H](O)[C@@H]1C(C)(C)CC[C@@H]2O
IC50 [1]: 9.63 µM
IC50 [2]: 10.1 µM
IC50 [3]: 22.8 µM

C=C1C(=O)[C@]23[C@H](OC(=O)c4ccc(F)cc4)[C@H]1CC[C@H]2[C@@]12CO[C@]3(O)[C@@H](O)[C@@H]1C(C)(C)CC[C@@H]2O
IC50 [1]: 3.1 µM
IC50 [2]: 14.3 µM
IC50 [3]: 14.7 µM

C=C1C(=O)[C@]23[C@H](OC(=O)[C@@H]4OC(c5ccc(OC)cc5)N(C(=O)OC(C)(C)C)[C@H]4c4ccccc4)[C@H]1CC[C@H]2[C@@]12CO[C@]3(O)[C@@H](O)[C@@H]1C(C)(C)CC[C@@H]2O (stereo partly drawn)
IC50 [1]: 44.6 µM
IC50 [2]: 16.6 µM
IC50 [3]: 22.6 µM

C=C1C(=O)[C@]23[C@H](OC(=O)c4cc(F)ccc4F)[C@H]1CC[C@H]2[C@@]12CO[C@]3(O)[C@@H](O)[C@@H]1C(C)(C)CC[C@@H]2O
IC50 [1]: 26 µM
IC50 [2]: 12.2 µM
IC50 [3]: 10.7 µM

C=C1C(=O)[C@]23[C@H](OC(=O)c4ccc(F)c(F)c4F)[C@H]1CC[C@H]2[C@@]12CO[C@]3(O)[C@@H](O)[C@@H]1C(C)(C)CC[C@@H]2O
IC50 [1]: 15.4 µM
IC50 [2]: 14.7 µM
IC50 [3]: 12.4 µM

C=C1C(=O)[C@@]23C(=O)[C@H]4OC[C@]5([C@@H](OC(C)=O)CCC(C)(C)[C@@H]45)[C@@H]2CC[C@@H]1[C@H]3O
IC50 [1]: 2.07 µM

C=C1C(=O)[C@]23[C@H](OC(=O)/C=C/c4cc(OC)c(OC)c(OC)c4)[C@H]1CC[C@H]2[C@@]12CO[C@]3(O)[C@@H](O)[C@@H]1C(C)(C)CC[C@@H]2O
IC50 [1]: 5.98 µM
IC50 [2]: 5.98 µM
IC50 [3]: 8.8 µM

C=C1C(=O)[C@]23[C@H](OC(=O)c4ccc(C#N)cc4)[C@H]1CC[C@H]2[C@@]12CO[C@]3(O)[C@@H](O)[C@@H]1C(C)(C)CC[C@@H]2O
IC50 [1]: 36.6 µM
IC50 [2]: 35.2 µM
IC50 [3]: 17.4 µM

C=C1C(=O)[C@]23[C@H](O)[C@H]1CC[C@H]2[C@@]12CO[C@]3(O)[C@@H](O)[C@@H]1C(C)(C)CC[C@@H]2O [ORIDONIN]
Activity [4]: inactive
IC50 [5]: 17.5 µM
Ratio IC50 [6]: 2.4
IC50 [1]: 8.12 µM
inhibition [7]: Active
inhibition [8]: Active
IC50 [9]: 7.41 µM
IC50 [2]: 9.25 µM
IC50 [3]: 30.4 µM

C=C1C(=O)[C@]23[C@H](OC(=O)CCc4cc(OC)c(OC)c(OC)c4)[C@H]1CC[C@H]2[C@@]12CO[C@]3(O)[C@@H](O)[C@@H]1C(C)(C)CC[C@@H]2O
IC50 [1]: 12.6 µM
IC50 [2]: 12.4 µM
IC50 [3]: 11 µM

C=C1C(=O)[C@]23[C@H](OC(=O)Cc4cc(OC)c(OC)c(OC)c4)[C@H]1CC[C@H]2[C@@]12CO[C@]3(O)[C@@H](O)[C@@H]1C(C)(C)CC[C@@H]2O
IC50 [1]: 8.79 µM
IC50 [2]: 10.9 µM
IC50 [3]: 37.5 µM

C=C1C(=O)[C@@]23C(=O)[C@@H](OC(C)=O)[C@@H]4C(C)(C)CC[C@H](OC(C)=O)[C@@]4(COC(C)=O)[C@@H]2CC[C@@H]1[C@H]3OC(C)=O
IC50 [1]: 5.4 µM
IC50 [2]: 13.9 µM
IC50 [3]: 10.5 µM

C=C1C(=O)[C@]23[C@H](OC(=O)c4ccc(F)c(NC(=O)c5ccc(OC(F)(F)F)cc5)c4)[C@H]1CC[C@H]2[C@@]12CO[C@]3(O)[C@@H](O)[C@@H]1C(C)(C)CC[C@@H]2O
IC50 [1]: 6.54 µM
IC50 [2]: 10.5 µM
IC50 [3]: 20.9 µM

CC(=O)O[C@H]1C(=O)[C@@]2(C)[C@H]([C@H](OC(=O)c3ccccc3)[C@]3(O)C[C@H](OC(=O)[C@H](O)[C@@H](NC(=O)c4ccccc4)c4ccccc4)C(C)=C1C3(C)C)[C@]1(OC(C)=O)CO[C@@H]1C[C@@H]2O [PACLITAXEL]
IC50 [1]: 0.18 µM
IC50 [2]: 1.53 µM
IC50 [3]: 0.39 µM

C=C1C(=O)[C@]23[C@H](OC(=O)[C@H](CC(C)C)NC(=O)OC(C)(C)C)[C@H]1CC[C@H]2[C@@]12CO[C@]3(O)[C@@H](O)[C@@H]1C(C)(C)CC[C@@H]2O
IC50 [5]: 6.3 µM
Ratio IC50 [6]: 2.4
IC50 [1]: 0.98 µM
inhibition [7]: Active
IC50 [9]: 2.67 µM

C=C1C(=O)[C@]23[C@H](OC(=O)CCCCC4CCSS4)[C@H]1CC[C@H]2[C@@]12CO[C@]3(O)[C@@H](O)[C@@H]1C(C)(C)CC[C@@H]2O (stereo partly drawn)
IC50 [1]: 32.3 µM
IC50 [2]: > 100 µM
IC50 [3]: > 100 µM

C=C1C(=O)[C@]23[C@H](O)[C@H]1CC[C@H]2[C@@]12CO[C@]3(O)[C@@H](OC(C)=O)[C@@H]1C(C)(C)CC[C@@H]2OC(C)=O
IC50 [1]: 12.3 µM
IC50 [2]: 13 µM
IC50 [3]: 10.5 µM

C=C1C(=O)[C@]23[C@H](OC(=O)c4ccc(F)c(NC(=O)Cc5ccc(OC)c(OC)c5)c4)[C@H]1CC[C@H]2[C@@]12CO[C@]3(O)[C@@H](O)[C@@H]1C(C)(C)CC[C@@H]2O
IC50 [1]: 3.76 µM
IC50 [2]: 19 µM
IC50 [3]: 17.2 µM

C=C1C(=O)[C@]23[C@H](OC(=O)c4ccc(F)c(NC(=O)c5ccc(OC)c(OCc6ccccc6)c5)c4)[C@H]1CC[C@H]2[C@@]12CO[C@]3(O)[C@@H](O)[C@@H]1C(C)(C)CC[C@@H]2O
IC50 [1]: 8.2 µM
IC50 [2]: 6.71 µM
IC50 [3]: 11 µM

C=C1C(=O)[C@]23[C@H](OC(=O)c4ccc(OC)c(OCCBr)c4)[C@H]1CC[C@H]2[C@@]12CO[C@]3(O)[C@@H](O)[C@@H]1C(C)(C)CC[C@@H]2O
IC50 [1]: 9.76 µM
IC50 [2]: 8.65 µM
IC50 [3]: 11.5 µM

C=C1C(=O)[C@]23[C@H](OC(=O)CCc4ccc(OC)cc4)[C@H]1CC[C@H]2[C@@]12CO[C@]3(O)[C@@H](O)[C@@H]1C(C)(C)CC[C@@H]2O
IC50 [1]: 8.99 µM
IC50 [2]: 9.42 µM
IC50 [3]: 14 µM

C=C1C(=O)[C@]23[C@H](O)[C@H]1CC[C@H]2[C@@]12CO[C@@]3(O)[C@@H](O)[C@@H]1C(C)(C)CC[C@@H]2OC(C)=O
IC50 [1]: 5.67 µM
IC50 [2]: 11 µM
IC50 [3]: 10.9 µM

C=C1C(=O)[C@]23[C@H](OC(=O)/C=C/c4ccc(OC)c(OC)c4)[C@H]1CC[C@H]2[C@@]12CO[C@]3(O)[C@@H](O)[C@@H]1C(C)(C)CC[C@@H]2O
IC50 [5]: 1.85 µM
Ratio IC50 [6]: 1.8
IC50 [1]: 1.98 µM
inhibition [7]: Active
IC50 [9]: 1.03 µM
IC50 [2]: 5.77 µM
IC50 [3]: 24.9 µM

C=C1C(=O)[C@]23[C@H](OC(=O)c4ccc(CCl)cc4)[C@H]1CC[C@H]2[C@@]12CO[C@]3(O)[C@@H](O)[C@@H]1C(C)(C)CC[C@@H]2O
IC50 [1]: 5.66 µM
IC50 [2]: 5.01 µM
IC50 [3]: 16.7 µM

C=C1C(=O)[C@]23[C@H](OC(=O)c4cccnc4Cl)[C@H]1CC[C@H]2[C@@]12CO[C@]3(O)[C@@H](O)[C@@H]1C(C)(C)CC[C@@H]2O
IC50 [1]: 27.5 µM
IC50 [2]: 15.8 µM
IC50 [3]: 31.1 µM

C=C1C(=O)[C@]23[C@H](OC(=O)c4ccc(OCc5ccccc5)cc4F)[C@H]1CC[C@H]2[C@@]12CO[C@]3(O)[C@@H](O)[C@@H]1C(C)(C)CC[C@@H]2O
IC50 [1]: 16 µM
IC50 [2]: 17.5 µM
IC50 [3]: 14 µM
